Measured values reported in ChEMBL document CHEMBL1124287, “Imidazole-pyridine bioisosterism: comparison of the inotropic activities of pyridine- and imidazole-substituted 6-phenyldihydropyridazinone cardiotonics” (1988).

How the values were obtained:
[1] = test system: Canis familiaris; test: Percent increase in heart rate was measured in anesthetized dogs; type: functional, Canis lupus familiaris
In short: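 Heart rate taken from a cardiometer triggered by the femoral arterial pressure pulse, in pentobarbital-anesthetized (35 mg/kg iv), ventilated mongrel dogs (7–14 kg). Escalating iv log doses at 5-min intervals. Reported as percent change from control at the inotropic ED50 dose.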

[2] = test system: Canis familiaris; test: Heart contractility was measured in anesthetized dogs (iv); type: functional; conditions: Canis lupus familiaris
In short: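 Mongrel dogs of either sex (7–14 kg), pentobarbital-anesthetized (35 mg/kg iv), ventilated, kept at 37–38 °C. Right-ventricular Walton-Brodie strain-gauge arch at 50 g tension. Increasing log doses given iv via femoral vein at 5-min intervals, peak response recorded. ED50 (dose for 50% contractility rise) by linear regression, mean ± SEM. Separate animal group per drug.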

[3] = test system: Canis familiaris; test: Percent decrease in mean arterial blood pressure was measured in anesthetized dogs; type: functional, Canis lupus familiaris
In short: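 Pentobarbital-anesthetized (35 mg/kg iv), ventilated mongrel dogs of either sex (7–14 kg). Mean arterial pressure recorded via femoral arterial catheter and pressure transducer. Log doses given iv at 5-min intervals. Value is percent change from control at the inotropic ED50 dose.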

Compound | Increase in HR [1] [%] | ED50 [2] [mg/kg] | Decrease in MAP [3] [%]
O=C1CCC(c2ccc(-c3ccncc3)cc2)=NN1 | 19.1 | 0.146 | 29.9
O=C1CCC(c2ccc(-c3cccnc3)cc2)=NN1 | 7.5 | 0.0194 | 12.7
O=C1CCC(c2ccc3c(c2)CCC(=O)N3)=NN1 | 13.2 | 0.0032 | 16.1
O=C1CCC(c2ccccc2)=NN1 | 39.1 | 6.33 | 24.9
O=C1CCC(c2ccc(-c3ccccc3)cc2)=NN1 | 18.8 | 0.513 | 20.9
CC(=O)Nc1ccc(C2=NNC(=O)CC2)cc1 | 8.8 | 0.0113 | 15.1
O=C1CCC(c2ccc3c(c2)CCCN3)=NN1 | 37 |  | 12
O=C1CCC(c2ccc(-n3ccnc3)cc2)=NN1 [IMAZODAN] | 16.9 | 0.0501 | 28.4
